Assay results published in the M2OR odorant receptor database.
Substitutions are numbered along the chain they refer to.

Experiments:
Details in all cases: stereoisomer not certain
A0A140T8K4 = test system: T1, A0A140T8K4
T1 sequence (whole entry): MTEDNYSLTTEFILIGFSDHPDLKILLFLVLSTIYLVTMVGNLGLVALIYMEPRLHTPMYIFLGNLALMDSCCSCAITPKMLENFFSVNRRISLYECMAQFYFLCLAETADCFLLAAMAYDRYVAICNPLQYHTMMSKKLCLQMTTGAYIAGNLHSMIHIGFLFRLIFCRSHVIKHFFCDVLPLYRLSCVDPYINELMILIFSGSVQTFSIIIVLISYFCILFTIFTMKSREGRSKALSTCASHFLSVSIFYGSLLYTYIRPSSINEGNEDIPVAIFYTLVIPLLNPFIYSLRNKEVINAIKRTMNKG
Procedure, shortened: (§1)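 Values were gathered from published papers (main text and supplementary material), with extra details requested from the original authors when needed, and checked for typos and inconsistencies. Each receptor–molecule pair is called responsive (active) if the original authors judged the measured signal statistically different from baseline, and non-responsive (inactive) otherwise. Assay methods varied by source, often transient mammalian cell-line luciferase assays. Recorded details include cell line, G-protein, co-transfected protein and tags.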

A0A2J8MY22 = test system: T2, A0A2J8MY22
T2 sequence (whole entry): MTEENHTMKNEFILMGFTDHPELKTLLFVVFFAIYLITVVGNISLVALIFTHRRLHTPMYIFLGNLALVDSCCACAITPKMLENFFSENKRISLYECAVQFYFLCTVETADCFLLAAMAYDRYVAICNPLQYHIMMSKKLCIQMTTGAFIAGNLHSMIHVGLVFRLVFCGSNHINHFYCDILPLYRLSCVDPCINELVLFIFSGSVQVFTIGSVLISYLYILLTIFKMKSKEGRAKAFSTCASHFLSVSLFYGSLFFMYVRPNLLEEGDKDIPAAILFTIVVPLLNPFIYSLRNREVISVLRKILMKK
Procedure, shortened: as §1

A0A2R8ZIW4 = test system: T3, A0A2R8ZIW4
T3 sequence (whole entry): T2 sequence (whole entry) with V39I, I280V
Procedure, shortened: as §1

A0A3Q7SVK8 = test system: T4, A0A3Q7SVK8
T4 sequence (whole entry): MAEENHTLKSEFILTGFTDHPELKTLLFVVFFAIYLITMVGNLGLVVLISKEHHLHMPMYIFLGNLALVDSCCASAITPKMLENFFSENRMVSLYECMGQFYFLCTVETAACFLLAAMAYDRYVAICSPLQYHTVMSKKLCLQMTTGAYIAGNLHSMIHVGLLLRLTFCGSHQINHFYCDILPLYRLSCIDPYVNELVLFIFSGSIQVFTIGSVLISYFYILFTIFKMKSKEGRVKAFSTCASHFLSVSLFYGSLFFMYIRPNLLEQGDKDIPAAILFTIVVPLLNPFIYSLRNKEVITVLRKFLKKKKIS
Procedure, shortened: as §1

A0A6P3DZI2 = test system: T5, A0A6P3DZI2
T5 sequence (whole entry): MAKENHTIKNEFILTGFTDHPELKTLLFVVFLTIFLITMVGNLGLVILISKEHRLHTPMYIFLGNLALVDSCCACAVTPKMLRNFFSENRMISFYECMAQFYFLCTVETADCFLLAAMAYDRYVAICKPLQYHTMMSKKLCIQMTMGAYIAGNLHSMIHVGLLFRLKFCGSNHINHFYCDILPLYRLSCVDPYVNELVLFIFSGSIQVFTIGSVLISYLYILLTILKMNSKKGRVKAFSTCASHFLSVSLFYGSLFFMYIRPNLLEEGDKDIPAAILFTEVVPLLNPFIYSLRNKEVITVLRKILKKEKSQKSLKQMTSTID
Procedure, shortened: as §1

A0A6P6H1F7 = test system: T6, A0A6P6H1F7
T6 sequence (whole entry): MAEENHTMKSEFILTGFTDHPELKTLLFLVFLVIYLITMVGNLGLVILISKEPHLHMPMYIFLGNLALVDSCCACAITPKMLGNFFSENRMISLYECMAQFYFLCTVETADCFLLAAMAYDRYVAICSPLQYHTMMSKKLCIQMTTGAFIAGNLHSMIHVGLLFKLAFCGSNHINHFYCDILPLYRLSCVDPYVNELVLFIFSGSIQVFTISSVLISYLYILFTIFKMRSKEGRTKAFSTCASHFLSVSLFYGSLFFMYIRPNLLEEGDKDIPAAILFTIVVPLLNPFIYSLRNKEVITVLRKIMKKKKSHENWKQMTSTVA
Procedure, shortened: as §1

A0A1L1SVG7 = test system: T7, A0A1L1SVG7
T7 sequence (whole entry): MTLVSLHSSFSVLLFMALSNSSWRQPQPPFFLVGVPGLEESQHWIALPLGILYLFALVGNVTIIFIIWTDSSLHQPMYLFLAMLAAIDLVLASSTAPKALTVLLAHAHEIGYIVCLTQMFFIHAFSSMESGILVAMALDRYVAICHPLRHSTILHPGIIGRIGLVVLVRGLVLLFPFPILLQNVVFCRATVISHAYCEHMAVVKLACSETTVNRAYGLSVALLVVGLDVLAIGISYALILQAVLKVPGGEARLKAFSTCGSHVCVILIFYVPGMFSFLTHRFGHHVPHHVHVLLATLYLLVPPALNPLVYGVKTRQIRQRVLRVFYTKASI
Procedure, shortened: as §1

A0A140T8K0 = test system: T8, A0A140T8K0
T8 sequence (whole entry): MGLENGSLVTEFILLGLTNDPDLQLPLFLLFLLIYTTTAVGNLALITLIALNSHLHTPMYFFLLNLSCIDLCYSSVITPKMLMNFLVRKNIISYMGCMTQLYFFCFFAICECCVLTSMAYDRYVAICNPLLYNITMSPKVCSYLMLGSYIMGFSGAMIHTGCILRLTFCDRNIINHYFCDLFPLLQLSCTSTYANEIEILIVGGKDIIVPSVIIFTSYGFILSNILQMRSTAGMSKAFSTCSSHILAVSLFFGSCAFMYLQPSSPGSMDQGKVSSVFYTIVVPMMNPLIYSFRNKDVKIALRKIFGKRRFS
Procedure, shortened: as §1

| SMILES | odorant receptor agonist call (A0A140T8K4) | odorant receptor agonist call (A0A2J8MY22) | odorant receptor agonist call (A0A2R8ZIW4) | odorant receptor agonist call (A0A3Q7SVK8) | odorant receptor agonist call (A0A6P3DZI2) | odorant receptor agonist call (A0A6P6H1F7) | odorant receptor agonist call (A0A1L1SVG7) | odorant receptor agonist call (A0A140T8K0) |
| --- | --- | --- | --- | --- | --- | --- | --- | --- |
| CC(=O)c1cnccn1 | inactive | active | active | active | inactive | active | – | – |
| Cc1nccnc1C | inactive | active | active | active | inactive | active | – | – |
| CCCC(C)=O | inactive | – | – | – | – | – | inactive | – |
| C=Cc1cnccn1 | inactive | active | active | active | inactive | active | – | – |
| CCC(=O)O | inactive | – | – | – | – | – | inactive | inactive |
| CCCCCCCCCS | inactive | – | – | – | – | – | inactive | inactive |
| CCCCC(=O)O | inactive | – | – | – | – | – | inactive | inactive |
| CC1=NC(C)C(C)S1 (centres undefined) | active | active | active | active | active | active | – | – |
| CCc1nccnc1C(C)=O | inactive | active | active | active | inactive | active | – | – |
| CCCCOC(=O)C(C)OC(=O)CCC (centres undefined) | inactive | – | – | – | – | – | inactive | – |
| CC1CCc2nccnc21 (centres undefined) | inactive | active | active | active | inactive | active | – | – |
| CCCCCCO | inactive | – | – | – | – | – | inactive | inactive |
| CCC(C)c1nccnc1OC (centres undefined) | inactive | active | active | active | inactive | active | – | inactive |
| CCc1nccnc1OC | inactive | active | active | active | inactive | active | – | – |
| CCc1nccnc1CC | inactive | active | active | active | inactive | active | – | inactive |
| CC(=O)c1nccnc1C | inactive | active | active | active | inactive | active | – | – |
| COc1nccnc1CC(C)C | inactive | active | active | active | inactive | active | – | – |
